Shown are actives, neighbours in structure and some others; about 4% of the full set was active somewhere.
Exocytosis inh: lytic granule exocytosis inhibition; 360,000 compounds, 0.66% hits; inhibition, % at 10 µM; AID 651702; TALL-104 LAMP-1 surface exposure, flow cytometry; cells stimulated with thapsigargin and PMA;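 active = inhibition above about 55%, limit read from the data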
ABHD5 PLIN5 PPI: ABHD5-PLIN5 protein interaction inhibition | Split G. princeps luciferase complementation, luminescence, 4 h | inhibition, % at 4 µM | 360,000 compounds, 0.78% hits;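 active = inhibition above the mean inhibition across every tested compound plus 3 SD, cut at about 22% in these data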
Target sequence (Q00G26 whole entry, looked up): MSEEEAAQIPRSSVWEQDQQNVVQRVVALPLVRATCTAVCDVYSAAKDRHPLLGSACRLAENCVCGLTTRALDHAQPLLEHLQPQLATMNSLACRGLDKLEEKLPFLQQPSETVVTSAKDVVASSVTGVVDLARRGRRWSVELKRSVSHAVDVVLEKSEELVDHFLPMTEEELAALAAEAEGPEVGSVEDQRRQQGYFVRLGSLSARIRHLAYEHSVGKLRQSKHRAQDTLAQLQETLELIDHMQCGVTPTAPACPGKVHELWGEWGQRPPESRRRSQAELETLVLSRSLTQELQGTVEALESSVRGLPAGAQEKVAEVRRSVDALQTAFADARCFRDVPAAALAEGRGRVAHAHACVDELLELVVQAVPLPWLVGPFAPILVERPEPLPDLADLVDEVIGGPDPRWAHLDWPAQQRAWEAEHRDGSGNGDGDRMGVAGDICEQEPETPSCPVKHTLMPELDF
Target sequence (Q8WTS1 whole entry, looked up): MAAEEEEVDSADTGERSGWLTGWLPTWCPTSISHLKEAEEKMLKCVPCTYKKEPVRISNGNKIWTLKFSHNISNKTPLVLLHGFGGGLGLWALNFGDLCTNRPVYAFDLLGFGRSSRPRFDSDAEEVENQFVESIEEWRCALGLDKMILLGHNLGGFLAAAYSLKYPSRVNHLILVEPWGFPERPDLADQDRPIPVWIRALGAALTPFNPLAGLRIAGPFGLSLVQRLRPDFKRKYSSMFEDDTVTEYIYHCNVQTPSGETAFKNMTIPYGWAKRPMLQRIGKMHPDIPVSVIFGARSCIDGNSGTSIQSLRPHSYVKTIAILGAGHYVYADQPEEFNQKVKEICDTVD
UPR XBP1 act: adaptive UPR (XBP1) activation; activation, % at 20 µM; 330,000 compounds, 0.33% hits; AID 463104; CHO-XBP1 luciferase reporter, IRE1-XBP1 UPR activation, luminescence; percent of tunicamycin response, DMSO as zero;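 active = versus positive control, 20 µM dose yields 30% or more activation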
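Material – CHO cell line with stable XBP1 luciferase reporter · Buffer or medium – F12 plus 10% FBS · Compound – single point, 20 µM final compound, 1% DMSO · Schedule – 16-18 h cell attachment at 37 °C, then 6 h compound exposure · Signal – Steady-Glo luminescence read · Benchmarks – high control tunicamycin 10 µg/mL final, low control DMSO vehicle only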
UPR CHOP act: apoptotic UPR (CHOP) activation | CHO-CHOP luciferase reporter, luminescence; percent of tunicamycin response over DMSO baseline | activation, % at 10 µM | 330,000 compounds, 0.34% hits;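 active = at 10 µM dose, activation of 40% or more, normalized to positive control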
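Test system: CHO-CHOP cells, stable luciferase reporter of PERK-eIF2a-CHOP signalling | Quantity: 500 CHO-CHOP cells per well | Buffer or medium: F12 plus 10% serum | Compound dosing: 10 µM single point, 0.5% DMSO | Schedule: 6 h compound treatment, 37 °C | Signal: Luciferase luminescence | Control set: Tunicamycin high control, DMSO low control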
Mdm2-MdmX inh: human Mdm2/MdmX binding inhibition; O15151+Q00987; SaOS-2 split-luciferase Mdm2/MdmX complementation, luminescence; 330,000 compounds, 3% hits; inhibition, % at 8 µM; AID 485346;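 active = inhibition of at least 50% at 8 µM in the primary screen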
CHOP UPR conf: confirmation of apoptotic unfolded protein response (CHOP) activators | shares compounds with UPR CHOP act | CHO-CHOP cells, CHOP-luciferase reporter luminescence; percent of tunicamycin response, DMSO as zero | activation, % at 10 µM | 1,000 compounds, 64% hits; in the data active = activation above about 33%
Mdm2 MdmX conf: confirmation of human Mdm2/MdmX interaction inhibitors | 10,000 compounds, 55% hits | AID 489028 | inhibition, % at 8 µM | shares compounds with Mdm2-MdmX inh | Mdm2-MdmX binding, luminescent assay; in the data active = inhibition above about 40%
Full FLuc ctr: counter-screen for Mdm2/MdmX inhibitors: full-length luciferase; shares compounds with Mdm2-MdmX inh; SaOS-2 full-length luciferase counterscreen, luminescence; inhibition, % at 8 µM; 6,200 compounds, 77% hits; AID 504607;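 active = mean inhibition at 8 µM reaching about 37%, which flags the compound as non-specific, limit read from the data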;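 note: p53-null SaOS-2 cells with luciferase driven by a doxycycline-inducible promoter; compound on cells about two nights before reading with doxycycline added after day one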
ABHD5-PLIN5 conf: ABHD5-PLIN5 interaction inhibition, confirmed. shares compounds with ABHD5 PLIN5 PPI. biochemical ABHD5-PLIN5 interaction, luminescence. inhibition, % at 4 µM. 2,200 compounds, 67% hits. AID 651612; in the data active = inhibition above about 23%
HNF4 split-luc: HNF4 split-luciferase signal hit, counter-screen | 2,200 compounds, 77% hits | shares compounds with ABHD5 PLIN5 PPI | HNF4 dimerization, luminescence, biochemical | inhibition, % at 4 µM;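 active = mean inhibition across replicate wells exceeding the computed hit threshold, cut at about 13% in these data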;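 note: light from luciferase halves that rejoin when HNF4 fusion proteins dimerize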
Of the large screens only hits and unclear results are named; the others gave an inactive call (follow-up assays come after a bar, where shown).

CCSc1nc(NCCN(C)C)c2c3c(sc2n1)COC(C)(CC)C3 (centres undefined)	none
Cc1ccc(-n2nc3c(=O)n(CC(=O)NCCc4cccs4)nc(C)c3c2C)cc1	none
Cc1ccc(-c2nn(-c3ccccc3)cc2/C=C/C(=O)O)o1	none
CC(C)c1ccc(/C=C(\c2nc3ccccc3[nH]2)S(=O)(=O)c2ccccc2)cc1	ABHD5 PLIN5 PPI 75, UPR CHOP act 69, Mdm2-MdmX inh 100 | CHOP UPR conf 106 | Mdm2 MdmX conf 100 | Full FLuc ctr 53 | ABHD5-PLIN5 conf 90 | HNF4 split-luc 72
Cc1ccc(NC(=O)c2nc(S(=O)(=O)Cc3ccccc3C)ncc2Cl)cc1C	ABHD5 PLIN5 PPI 72, UPR CHOP act 237, Mdm2-MdmX inh 100 | CHOP UPR conf 170 | Mdm2 MdmX conf 70 | Full FLuc ctr 52 | ABHD5-PLIN5 conf 98 | HNF4 split-luc 97
Cc1ccc(S(=O)(=O)N(C)CCCC(=O)Nc2ccncc2)cc1	none
COc1ccc(CCN(C)Cc2nc(-c3cnccn3)no2)cc1OC	none
CCOc1cc(/C=C2\CN(CC)C/C(=C\c3ccc(O)c(OCC)c3)C2=O)ccc1O	Exocytosis inh 57, ABHD5 PLIN5 PPI 83, UPR CHOP act 78, Mdm2-MdmX inh 96 | CHOP UPR conf 86 | Mdm2 MdmX conf 97 | Full FLuc ctr 57 | ABHD5-PLIN5 conf 94 | HNF4 split-luc 81
COc1ccc(-c2cc(C3CCN(Cc4ccc([N+](=O)[O-])cc4)CC3)[nH]n2)cc1	none
Cc1ccc(S(=O)(=O)C2CS(=O)(=O)CC2O)cc1 (centres undefined)	none
COC(=O)c1ccc(NC(=O)c2nc(S(=O)(=O)Cc3cccc(C)c3)ncc2Cl)cc1	ABHD5 PLIN5 PPI 44, UPR CHOP act 95, Mdm2-MdmX inh 76 | CHOP UPR conf inactive | Mdm2 MdmX conf 91 | Full FLuc ctr 52 | ABHD5-PLIN5 conf 92 | HNF4 split-luc 95
COC(=O)c1ccc2c(c1)C(C)(C)C(/C=C/c1ccc(OC)c(OC)c1OC)=[N+]2C	ABHD5 PLIN5 PPI 47, UPR CHOP act 64, Mdm2-MdmX inh 101 | CHOP UPR conf inactive | Mdm2 MdmX conf 78 | Full FLuc ctr 51 | ABHD5-PLIN5 conf 101 | HNF4 split-luc 101
CCc1c(C)sc(NC(=O)c2cccs2)c1C#N	ABHD5 PLIN5 PPI 24, UPR CHOP act 50 | CHOP UPR conf inactive | ABHD5-PLIN5 conf inactive | HNF4 split-luc inactive
Cc1ccc(C(=O)OCC(=O)NC2CCCCC2)o1	none
CCOc1ccccc1NC(=O)c1ccc(CN2CCc3ccccc3C2)cc1	none
O=C(NCC1CCCO1)C1CCCN(S(=O)(=O)c2cccc(C(F)(F)F)c2)C1 (centres undefined)	none
CCc1ccc(NC(=O)C(=O)NNC(=O)COc2cccc(OC)c2)cc1	none
O=C(/C(=C/c1ccc(Cl)cc1)c1nc2ccccc2[nH]1)c1cccs1	Exocytosis inh 96, ABHD5 PLIN5 PPI 58, UPR CHOP act 87, Mdm2-MdmX inh 81 | CHOP UPR conf 85 | Mdm2 MdmX conf 100 | Full FLuc ctr 51 | ABHD5-PLIN5 conf 101 | HNF4 split-luc 94
CCOC(=O)C(=Cc1ccc(-n2ccnc2)cc1)C(=O)OCC	ABHD5 PLIN5 PPI 63, UPR CHOP act 188 | CHOP UPR conf 142 | ABHD5-PLIN5 conf 88 | HNF4 split-luc 96
COc1cc(/C=C/C(=O)c2ccc([N+](=O)[O-])o2)ccc1O	ABHD5 PLIN5 PPI 27, UPR CHOP act 94, Mdm2-MdmX inh 100 | CHOP UPR conf inactive | Mdm2 MdmX conf 100 | Full FLuc ctr inactive | ABHD5-PLIN5 conf 96 | HNF4 split-luc 94
COCCCNC(=O)C[C@H]1C[C@H](C(=O)N2CCOCC2)[C@@]2(CCC3CCCC3)c3[nH]c4cc(-c5ccco5)ccc4c3CCN2C1=O	none
